ChEMBL document CHEMBL5303300, “EUbOPEN Chemogenomics Library - Multiplex” (2023)
Where “and” joins values, the source holds several entries; their conditions need not be identical. Equal entries are not always repeated.

Legend:
[1] = system: Fibroblast; test: Multiplex assay against human fibroblast; format: toxicity, cell-based; conditions: number of replicates 2
How it was run: (§1)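 Live cells were stained at seeding with Hoechst33342, BioTracker Green Microtubule Cytoskeleton Dye, MitoTracker Red and Annexin V Alexa Fluor 680. Following compound addition, they were imaged on a CQ1 microscope at 37°C and 5% CO2 and gated by CellPathfinder machine learning into Hoechst high-intensity objects or normal cells, with normal cells split into healthy, pyknosed or fragmented nuclei and pyknosed cells into mitotic or apoptotic. Tubulin, mitochondrial-mass and membrane-permeability phenotypes are per cents of healthy-nucleus cells.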

[2] = system: U2OS; test: Multiplex assay against U2OS; format: toxicity, cell-based; conditions: human, number of replicates 2; how it was run: as §1
[3] = 12 h, 1 µM, compound concentration 1 uM
[4] = 12 h, 10 µM, compound concentration 10 uM
[5] = 24 h, 1 µM, compound concentration 1 uM
[6] = 24 h, 10 µM, compound concentration 10 uM
[7] = 48 h, 1 µM, compound concentration 1 uM
[8] = 48 h, 10 µM, compound concentration 10 uM

For `Cc1onc(-c2ccccc2Cl)c1C(=O)N(C)c1ccc(Cl)cc1`, the “Population Apoptotic (%)” value [1, 3] was 35%, the “Population Fragmented Nuclei (%)” value [1, 3] was 11% and 12% and the “Population Healthy Nuclei (%)” value [1, 3] was 66% and 69%. The “Population Hoechst High Intensity Objects (%)” value [1, 3] was 0%, the “Population Membrane Permeable-Phenotype (%)” value [1, 3] was 6% and 8% and the “Population Mitochondria Different-Phenotype (%)” value [1, 3] was 0%. For the same compound, the “Population Mitotic Cells (%)” value [1, 3] was 64%, the “Population Normal (%)” value [1, 3] was 100% and the “Population Pyknosed Nuclei (%)” value [1, 3] was 22% and 18%. For the same compound, the “Population Tubulin-Different-Phenotype (%)” value [1, 3] was 16% and 12%, the “Total Cell Count” value [1, 3] was 167 and 197 and the “Population Apoptotic (%)” value [1, 4] was 36% and 47%. The “Population Fragmented Nuclei (%)” value [1, 4] was 8%, the “Population Healthy Nuclei (%)” value [1, 4] was 67% and 72% and the “Population Hoechst High Intensity Objects (%)” value [1, 4] was 0%. For the same compound, the “Population Membrane Permeable-Phenotype (%)” value [1, 4] was 8% and 11%, the “Population Mitochondria Different-Phenotype (%)” value [1, 4] was 2% and the “Population Mitotic Cells (%)” value [1, 4] was 63% and 52%. For the same compound, the “Population Normal (%)” value [1, 4] was 100%, the “Population Pyknosed Nuclei (%)” value [1, 4] was 24% and 18% and the “Population Tubulin-Different-Phenotype (%)” value [1, 4] was 18% and 15%. For the same compound, the “Total Cell Count” value [1, 4] was 185 and 192, the “Population Apoptotic (%)” value [1, 5] was 44% and 31% and the “Population Fragmented Nuclei (%)” value [1, 5] was 8% and 13%. The “Population Healthy Nuclei (%)” value [1, 5] was 66% and 64%, the “Population Hoechst High Intensity Objects (%)” value [1, 5] was 0% and the “Population Membrane Permeable-Phenotype (%)” value [1, 5] was 7% and 6%. For the same compound, the “Population Mitochondria Different-Phenotype (%)” value [1, 5] was 0%, the “Population Mitotic Cells (%)” value [1, 5] was 55% and 68% and the “Population Normal (%)” value [1, 5] was 100%. The “Population Pyknosed Nuclei (%)” value [1, 5] was 24% and 22%, the “Population Tubulin-Different-Phenotype (%)” value [1, 5] was 13% and 9% and the “Total Cell Count” value [1, 5] was 157 and 204. The “Population Apoptotic (%)” value [1, 6] was 56% and 57%, the “Population Fragmented Nuclei (%)” value [1, 6] was 5% and 8% and the “Population Healthy Nuclei (%)” value [1, 6] was 72% and 74%. The “Population Hoechst High Intensity Objects (%)” value [1, 6] was 0%, the “Population Membrane Permeable-Phenotype (%)” value [1, 6] was 5% and 8% and the “Population Mitochondria Different-Phenotype (%)” value [1, 6] was 4% and 0%. The “Population Mitotic Cells (%)” value [1, 6] was 43% and 42%, the “Population Normal (%)” value [1, 6] was 100% and 99% and the “Population Pyknosed Nuclei (%)” value [1, 6] was 22% and 17%. For the same compound, the “Population Tubulin-Different-Phenotype (%)” value [1, 6] was 15% and 11%, the “Total Cell Count” value [1, 6] was 166 and 203 and the “Population Apoptotic (%)” value [1, 7] was 42% and 56%. For the same compound, the “Population Fragmented Nuclei (%)” value [1, 7] was 8% and 14%, the “Population Healthy Nuclei (%)” value [1, 7] was 72% and 68% and the “Population Hoechst High Intensity Objects (%)” value [1, 7] was 0%. The “Population Membrane Permeable-Phenotype (%)” value [1, 7] was 2% and 3%, the “Population Mitochondria Different-Phenotype (%)” value [1, 7] was 0% and the “Population Mitotic Cells (%)” value [1, 7] was 57% and 43%. The “Population Normal (%)” value [1, 7] was 100%, the “Population Pyknosed Nuclei (%)” value [1, 7] was 18% and 17% and the “Population Tubulin-Different-Phenotype (%)” value [1, 7] was 9% and 4%. The “Total Cell Count” value [1, 7] was 148 and 214, the “Population Apoptotic (%)” value [1, 8] was 65% and 54% and the “Population Healthy Nuclei (%)” value [1, 8] was 77% and 74%. For the same compound, the “Population Hoechst High Intensity Objects (%)” value [1, 8] was 0%, the “Population Membrane Permeable-Phenotype (%)” value [1, 8] was 7% and 4% and the “Population Mitochondria Different-Phenotype (%)” value [1, 8] was 1% and 0%. For the same compound, the “Population Mitotic Cells (%)” value [1, 8] was 34% and 45%, the “Population Normal (%)” value [1, 8] was 100% and the “Population Pyknosed Nuclei (%)” value [1, 8] was 18% and 9%. The “Population Tubulin-Different-Phenotype (%)” value [1, 8] was 11% and 8%, the “Total Cell Count” value [1, 8] was 157 and 221 and the “Population Apoptotic (%)” value [2, 3] was 60% and 64%. The “Population Healthy Nuclei (%)” value [2, 3] was 57% and 80%, the “Population Hoechst High Intensity Objects (%)” value [2, 3] was 0% and the “Population Mitochondria Different-Phenotype (%)” value [2, 3] was 20% and 0%. The “Population Mitotic Cells (%)” value [2, 3] was 40% and 35%, the “Population Normal (%)” value [2, 3] was 100% and the “Population Pyknosed Nuclei (%)” value [2, 3] was 14% and 17%. The “Population Tubulin-Different-Phenotype (%)” value [2, 3] was 65% and 85%, the “Population Apoptotic (%)” value [2, 4] was 33% and 73% and the “Population Healthy Nuclei (%)” value [2, 4] was 52% and 83%. For the same compound, the “Population Hoechst High Intensity Objects (%)” value [2, 4] was 0%, the “Population Membrane Permeable-Phenotype (%)” value [2, 4] was 0% and 4% and the “Population Mitochondria Different-Phenotype (%)” value [2, 4] was 0%. For the same compound, the “Population Mitotic Cells (%)” value [2, 4] was 66% and 26%, the “Population Normal (%)” value [2, 4] was 100% and the “Population Pyknosed Nuclei (%)” value [2, 4] was 13% and 12%. For the same compound, the “Population Tubulin-Different-Phenotype (%)” value [2, 4] was 88% and 70%, the “Population Apoptotic (%)” value [2, 5] was 50% and 45% and the “Population Healthy Nuclei (%)” value [2, 5] was 72% and 85%. The “Population Hoechst High Intensity Objects (%)” value [2, 5] was 0%, the “Population Mitochondria Different-Phenotype (%)” value [2, 5] was 13% and 0% and the “Population Mitotic Cells (%)” value [2, 5] was 50% and 54%. For the same compound, the “Population Normal (%)” value [2, 5] was 100% and 99%, the “Population Pyknosed Nuclei (%)” value [2, 5] was 10% and 12% and the “Population Tubulin-Different-Phenotype (%)” value [2, 5] was 68% and 86%. The “Population Apoptotic (%)” value [2, 6] was 22% and 41%.
